Measured values: ChEMBL document CHEMBL4052588, “Design of a Biased Potent Small Molecule Inhibitor of the Bromodomain and PHD Finger-Containing (BRPF) Proteins Suitable for Cellular and in Vivo Studies” (J Med Chem, 2017)
Each block holds one compound with its values, some of them ahead of it.

Key:
[1] = biological target: SWI/SNF-related matrix-associated actin-dependent regulator of chromatin subfamily A member 2 (Homo sapiens, UniProt P51531); test: Inhibition of human SMARCA2A expressed in Escherichia coli BL21 after 1 hr by BROMOscan assay
Chain of SWI/SNF-related matrix-associated actin-dependent regulator of chromatin subfamily A member 2 (P51531 whole entry): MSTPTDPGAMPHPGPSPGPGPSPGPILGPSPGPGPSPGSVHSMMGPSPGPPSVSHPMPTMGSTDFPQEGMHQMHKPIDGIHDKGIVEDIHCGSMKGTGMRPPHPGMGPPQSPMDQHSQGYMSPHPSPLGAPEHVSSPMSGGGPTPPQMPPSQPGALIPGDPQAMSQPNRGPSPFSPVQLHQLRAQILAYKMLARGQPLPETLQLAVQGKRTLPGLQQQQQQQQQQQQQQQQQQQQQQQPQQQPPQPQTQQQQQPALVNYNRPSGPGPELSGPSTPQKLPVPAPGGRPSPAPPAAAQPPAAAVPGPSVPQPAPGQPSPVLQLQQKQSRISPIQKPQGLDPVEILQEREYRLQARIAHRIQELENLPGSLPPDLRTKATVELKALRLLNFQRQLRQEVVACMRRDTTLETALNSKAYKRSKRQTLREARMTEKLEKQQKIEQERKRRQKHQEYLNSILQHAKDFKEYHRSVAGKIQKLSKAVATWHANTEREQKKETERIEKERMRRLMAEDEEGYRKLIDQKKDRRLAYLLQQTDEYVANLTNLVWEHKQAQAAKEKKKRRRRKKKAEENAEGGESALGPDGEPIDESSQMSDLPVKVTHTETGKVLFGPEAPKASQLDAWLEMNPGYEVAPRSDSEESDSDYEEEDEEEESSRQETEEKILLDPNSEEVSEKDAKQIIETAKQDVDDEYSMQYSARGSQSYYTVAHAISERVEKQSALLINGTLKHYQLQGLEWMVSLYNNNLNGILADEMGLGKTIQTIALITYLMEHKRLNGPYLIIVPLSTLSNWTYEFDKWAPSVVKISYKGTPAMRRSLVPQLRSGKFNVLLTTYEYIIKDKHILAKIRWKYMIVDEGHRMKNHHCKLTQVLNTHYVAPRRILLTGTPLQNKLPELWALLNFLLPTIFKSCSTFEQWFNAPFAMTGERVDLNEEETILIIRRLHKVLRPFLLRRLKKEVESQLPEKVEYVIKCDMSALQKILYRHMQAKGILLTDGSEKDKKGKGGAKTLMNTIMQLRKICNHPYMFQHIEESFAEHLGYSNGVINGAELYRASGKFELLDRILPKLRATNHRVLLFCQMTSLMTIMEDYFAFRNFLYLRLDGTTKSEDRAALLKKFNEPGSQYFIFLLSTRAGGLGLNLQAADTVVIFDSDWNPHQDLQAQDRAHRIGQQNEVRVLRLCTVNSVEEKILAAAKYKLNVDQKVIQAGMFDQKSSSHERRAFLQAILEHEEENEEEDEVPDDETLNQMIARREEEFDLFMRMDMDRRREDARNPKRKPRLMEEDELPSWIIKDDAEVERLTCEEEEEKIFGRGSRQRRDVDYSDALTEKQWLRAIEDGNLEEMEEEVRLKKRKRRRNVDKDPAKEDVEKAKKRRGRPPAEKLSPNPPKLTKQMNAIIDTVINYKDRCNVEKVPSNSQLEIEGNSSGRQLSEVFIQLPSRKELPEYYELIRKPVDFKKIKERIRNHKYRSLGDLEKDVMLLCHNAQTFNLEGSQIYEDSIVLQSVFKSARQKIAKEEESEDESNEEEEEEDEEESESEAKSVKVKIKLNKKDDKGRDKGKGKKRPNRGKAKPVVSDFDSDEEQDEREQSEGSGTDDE

SW48 = test: Growth inhibition of human SW48 cells after 72 hrs; type: functional; details: SW48, 72 h
[2] = Cmax in CD-1 mouse blood at 3 mg/kg, po; type: ADME, organism-based; design: dose 3 mg/kg, route oral; details: whole blood
Method in brief: (§1)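 Female CD-1 mice (n = 3), single dosing: intravenous 1.0 mg/kg, or oral 3.0 mg/kg given as a suspension. Blood levels were followed over time to derive clearance, volume of distribution, elimination half-life, Cmax, Tmax, AUC0−∞, oral bioavailability and fraction absorbed.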

SNU-5 = test: Growth inhibition of human SNU5 cells after 72 hrs; type: functional; details: SNU-5, 72 h
LoVo = test: Growth inhibition of human LoVo cells after 72 hrs; type: functional
OCI-AML2 = test: Growth inhibition of human OCI-AML2 cells after 72 hrs; type: functional; details: OCI-AML2, 72 h
Hs 766 = test: Growth inhibition of human Hs766T cells after 72 hrs; type: functional; details: Hs 766, 72 h
[3] = Growth inhibition of human QGP1 cells after 72 hrs; type: functional; details: QGP-1, 72 h
NCI-H1437 = test: Growth inhibition of human NCI-H1437 cells after 72 hrs; type: functional; details: NCI-H1437, 72 h
HCC1187 = test: Growth inhibition of human HCC1187 cells after 72 hrs; type: functional; details: HCC1187, 72 h
NUGC-4 = test: Growth inhibition of human NUGC4 cells after 72 hrs; type: functional; details: NUGC-4, 72 h
[4] = biological target: T1, Bromodomain and PHD finger-containing protein 3 (Homo sapiens, UniProt Q9ULD4); test: Inhibition of human His tagged BRPF3 incubated for 30 mins followed by addition of biotinylated peptide and further incubation for 30 mins measured by AlphaScreen assay
T1 sequence (Q9ULD4 whole entry): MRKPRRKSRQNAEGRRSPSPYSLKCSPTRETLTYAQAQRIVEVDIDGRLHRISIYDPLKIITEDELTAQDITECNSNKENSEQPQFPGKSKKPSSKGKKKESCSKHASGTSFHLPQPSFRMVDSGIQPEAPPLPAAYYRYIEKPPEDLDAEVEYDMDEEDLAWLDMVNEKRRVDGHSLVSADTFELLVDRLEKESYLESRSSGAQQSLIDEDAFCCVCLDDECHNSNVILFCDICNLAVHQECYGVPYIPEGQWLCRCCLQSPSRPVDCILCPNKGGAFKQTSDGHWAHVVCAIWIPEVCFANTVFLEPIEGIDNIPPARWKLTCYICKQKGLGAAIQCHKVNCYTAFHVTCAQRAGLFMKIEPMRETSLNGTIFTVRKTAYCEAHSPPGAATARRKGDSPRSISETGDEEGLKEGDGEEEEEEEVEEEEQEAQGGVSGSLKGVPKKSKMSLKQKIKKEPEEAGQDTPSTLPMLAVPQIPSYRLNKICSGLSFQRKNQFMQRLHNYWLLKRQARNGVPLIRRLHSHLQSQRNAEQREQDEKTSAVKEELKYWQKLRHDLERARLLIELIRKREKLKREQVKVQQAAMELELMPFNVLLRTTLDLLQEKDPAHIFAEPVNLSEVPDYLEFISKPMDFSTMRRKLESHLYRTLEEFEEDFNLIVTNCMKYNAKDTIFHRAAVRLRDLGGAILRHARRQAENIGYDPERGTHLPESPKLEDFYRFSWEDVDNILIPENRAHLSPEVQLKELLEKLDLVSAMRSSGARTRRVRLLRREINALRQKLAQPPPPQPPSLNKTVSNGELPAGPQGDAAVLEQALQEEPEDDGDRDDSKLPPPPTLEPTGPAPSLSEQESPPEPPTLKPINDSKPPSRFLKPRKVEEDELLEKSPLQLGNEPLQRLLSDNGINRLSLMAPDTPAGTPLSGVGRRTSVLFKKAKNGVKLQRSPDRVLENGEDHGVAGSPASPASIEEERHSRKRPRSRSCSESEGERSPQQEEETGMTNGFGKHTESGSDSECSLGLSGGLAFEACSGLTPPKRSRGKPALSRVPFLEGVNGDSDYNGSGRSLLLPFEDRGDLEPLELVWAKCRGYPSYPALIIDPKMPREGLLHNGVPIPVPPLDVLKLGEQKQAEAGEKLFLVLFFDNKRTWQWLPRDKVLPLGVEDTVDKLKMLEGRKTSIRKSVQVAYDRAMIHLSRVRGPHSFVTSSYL
Method in brief: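 AlphaScreen biochemical readout of bromodomain inhibition, giving an IC50. Compound series were made by serial dilution of a 100 mM DMSO stock. […] Differences under 2-fold are treated as not significant.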

HuP-T4 = test: Growth inhibition of human HUPT4 cells after 72 hrs; type: functional; details: HuP-T4, 72 h
MV4-11 = test: Growth inhibition of human MV4-11 cells after 72 hrs; type: functional; details: MV4-11, 72 h
AGS = test: Growth inhibition of human AGS cells after 72 hrs; type: functional
[5] = Intrinsic clearance in mouse liver microsomes; type: ADME, microsome; details: read-out: CLH
COLO 205 = test: Growth inhibition of human COLO205 cells after 72 hrs; type: functional; details: COLO 205, 72 h
[6] = biological target: T2, Bromodomain-containing protein 9 (Homo sapiens, UniProt Q9H8M2); test: Binding affinity to human BRD9 by isothermal titration calorimetry
T2 sequence (Q9H8M2 whole entry): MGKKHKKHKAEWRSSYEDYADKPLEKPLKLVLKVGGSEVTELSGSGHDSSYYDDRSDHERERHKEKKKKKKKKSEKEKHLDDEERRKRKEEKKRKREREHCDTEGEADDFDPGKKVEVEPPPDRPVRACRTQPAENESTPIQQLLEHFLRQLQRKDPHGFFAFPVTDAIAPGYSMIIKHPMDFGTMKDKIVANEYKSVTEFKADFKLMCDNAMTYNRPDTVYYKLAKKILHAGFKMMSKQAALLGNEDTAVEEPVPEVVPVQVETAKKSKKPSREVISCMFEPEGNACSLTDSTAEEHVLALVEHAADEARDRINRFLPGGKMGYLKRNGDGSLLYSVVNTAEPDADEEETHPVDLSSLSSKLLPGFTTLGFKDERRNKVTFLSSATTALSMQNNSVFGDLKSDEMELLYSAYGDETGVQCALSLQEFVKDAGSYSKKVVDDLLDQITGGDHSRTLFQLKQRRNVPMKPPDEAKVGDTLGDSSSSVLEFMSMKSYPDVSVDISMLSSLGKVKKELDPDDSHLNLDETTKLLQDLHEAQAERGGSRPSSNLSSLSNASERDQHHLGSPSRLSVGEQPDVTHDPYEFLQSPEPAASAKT

[7] = Fraction unbound in mouse plasma; type: ADME, cell-free
[8] = Growth inhibition of human C99 cells after 72 hrs; type: functional; details: C99, 72 h
[9] = Elimination half life in CD-1 mouse plasma at 1 mg/kg, iv administered as bolus; type: ADME, organism-based; details: read-out: beta t1/2 (converted); method in brief: as §1
KG-1 = test: Growth inhibition of human KG1 cells after 72 hrs; type: functional; details: KG-1, 72 h

- IC50 [1]: 77 µM
Compound: CCc1cc2cc(NS(=O)(=O)c3ccc(C#N)cc3)ccc2n(CC)c1=O

- GI50 (SW48): 1 to 10 µM
- Cmax [2]: 4 µM
- GI50 (SNU-5): 1 to 10 µM
- GI50 (LoVo): 1 to 10 µM
- GI50 (OCI-AML2): 1.3 µM
- GI50 (NCI-H1437): 1 to 10 µM
- GI50 (HCC1187): 1 to 10 µM
- IC50 [4]: 2 µM
- GI50 (MV4-11): 9.9 µM
- GI50 (AGS): 1 to 10 µM
- microsomal CLint [5]: 14 µL/min/mg
- GI50 (COLO 205): 1 to 10 µM
- Kd [6]: 1.13 µM
- fraction unbound [7]: 0.03
- half-life [9]: 2 h
Compound: Cc1cc2cc(NS(=O)(=O)c3ccc(C#N)cc3)ccc2n(C)c1=O
- GI50 (Hs 766): 1 to 10 µM
- GI50 [3]: 1 to 10 µM
- GI50 (NUGC-4): 1 to 10 µM
- GI50 (HuP-T4): 1 to 10 µM
- GI50 [8]: 1 to 10 µM
- GI50 (KG-1): 7 µM
